Measurements from ChEMBL document CHEMBL3632541, “Synthesis, antileishmanial activity and cytotoxicity of 2,3-diaryl- and 2,3,8-trisubstituted imidazo[1,2-a]pyrazines” (Eur J Med Chem, 2015).
In brackets after ≈: the same amount, converted by molar mass. Activity calls are given as the source filed them. The calls are words filed in the database; no cut-off is given here.

Legend:
[1] = Inhibition of Leishmania major CK1.2 using RRKHAAIGpSAYSITA as substrate and [gamma-33P]ATP after 30 mins by scintillation counting
How it was run: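 Recombinant His-tagged L. major CK1.2 from E. coli, purified on cobalt beads. Assayed as for the porcine enzyme: CKS peptide substrate, 15 μM [γ-³³P]ATP, 30 min at 30 °C, P81 capture and scintillation counting. Activity as % of the no-inhibitor value.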

Leishmania major [2] = test: Antileishmanial activity against promastigote form of Leishmania major MHOM/IL/81/BNI after 96 hrs by spectrofluorimetric micromethod; assay type: functional, organism-based
[3] = Cytotoxicity against human HuTu 80 cells assessed as growth inhibition after 48 hrs by SRB assay method; assay type: cell-based, HuTu80
How it was run: (§1)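 Cells plated in growth medium and allowed to attach 24 h (37 °C, 5% CO₂). Time-zero plate fixed with TCA. Serial 4-fold dilutions added for 48 h. Cells fixed with cold TCA, stained with 0.2% SRB, dye solubilized in 10 mM Tris pH 10.5, absorbance read at 510 nm. GI50 is 50% absorbance reduction versus solvent controls, by linear regression. K562 counted by Coulter counter instead. 5-FU reference.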

[4] = Inhibition of native porcine brain CK1 delta/epsilon using RRKHAAIGpSAYSITA as substrate and [gamma-33P]ATP after 30 mins by scintillation counting; design: species or system Sus scrofa
How it was run: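 Native porcine brain CK1δ/ε, in threefold-diluted buffer A (25 mM Mops pH 7.2, 15 mM MgCl₂, 5 mM EGTA, 1 mM DTT, phosphatase inhibitors). 25 μM CKS peptide substrate, 15 μM [γ-³³P]ATP, 30 min at 30 °C. Stopped on P81 paper, washed in 1% phosphoric acid, counted by scintillation. Blank subtracted; activity as % of the no-inhibitor value; DMSO controls.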

[5] = Cytotoxicity against human HT-29 cells assessed as growth inhibition after 48 hrs by SRB assay method; assay type: cell-based; how it was run: as §1
[6] = Cytotoxicity against human K562 cells assessed as growth inhibition after 48 hrs by Coulter counter cell counting
[7] = Cytotoxicity against human DU145 cells assessed as growth inhibition after 48 hrs by SRB assay method; assay type: cell-based, DU-145; how it was run: as §1
[8] = Cytotoxicity against human MCF7 cells assessed as growth inhibition after 48 hrs by SRB assay method; assay type: cell-based; how it was run: as §1
[9] = Therapeutic index, ratio of IC50 for BALB/c mouse peritoneal macrophages to IC50 for promastigote form of Leishmania major (MHOM/IL/81/BNI); conditions: read-out: Ratio IC50
[10] = Therapeutic index, ratio of IC50 for BALB/c mouse 3T3 clone A31 cells to IC50 for promastigote form of Leishmania major (MHOM/IL/81/BNI); assay type: cell-based; conditions: read-out: Ratio IC50
[11] = Cytotoxicity against BALB/c mouse peritoneal macrophages assessed as cell viability after 48 hrs by trypan blue dye exclusion method; assay type: cell-based; conditions: Peritoneal macrophage cell
[12] = Cytotoxicity against human M14 cells assessed as growth inhibition after 48 hrs by SRB assay method; assay type: cell-based; how it was run: as §1
[13] = Cytotoxicity against human H460 cells assessed as growth inhibition after 48 hrs by SRB assay method; assay type: cell-based, NCI-H460; how it was run: as §1
[14] = Cytotoxicity against BALB/c mouse 3T3 clone A31 cells after 48 hrs by SRB assay method; assay type: cell-based; conditions: A31, 48 h; how it was run: as §1
Leishmania amazonensis = test: Antileishmanial activity against axenic amastigote stage of Leishmania amazonensis MHOM/BR/76/LTB-012 by MTT method; assay type: functional, organism-based
How it was run: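 Axenic amastigotes, grown in MAA/20 medium at 32 ± 1 °C. IC50 by MTT micromethod; compounds from 10 mM DMSO stocks, DMSO ≤1% final.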

Leishmania major [15] = test: Antileishmanial activity against amastigote form of Leishmania major MHOM/IL/81/BNI amastigote in Balb/c mouse peritoneal macrophages after 4 days by May-Grunwald-Giemsa staining-based microscopic analysis; assay type: functional, organism-based; conditions: 96 h
How it was run: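 Peritoneal macrophages from Balb/c mice, 1.5 10⁵ cell/mL in RPMI 1640 + 15% FBS, left 24 h on glass slides (37 °C, 5% CO₂), then infected 24 h with stationary-phase promastigotes (1.5 × 10⁶/mL). Washed cultures exposed to 100, 10, 1 and 0.1 µM for 4 days. Fixed with methanol, Giemsa-stained. Amastigotes counted in 100 macrophages per duplicate well; IC50 from amastigotes/macrophage. Done twice.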

[16] = Therapeutic index, ratio of IC50 for BALB/c mouse peritoneal macrophages to IC50 for amastigote form of Leishmania major (MHOM/IL/81/BNI) in BALB/c mouse peritoneal macrophages; conditions: read-out: Ratio IC50

Row | SMILES | IC50 [1] [µM] | IC50 (Leishmania major [2]) [µM] | GI50 at 48 h [3] [µg/mL] | IC50 [4] [µM] | GI50 at 48 h [5] [µg/mL] | GI50 at 48 h [6] [µg/mL] | GI50 at 48 h [7] [µg/mL] | GI50 at 48 h [8] [µg/mL] | selectivity ratio [9] | selectivity ratio [10] | IC50 [11] [µM] | GI50 at 48 h [12] [µg/mL] | GI50 at 48 h [13] [µg/mL] | IC50 [14] [µM] | Activity (Leishmania amazonensis) | IC50 (Leishmania major [15]) [µM] | selectivity ratio [16]
1 | CN(C)CCNc1nccn2c(I)c(-c3ccccc3)nc12 | > 10 | 24.2 | 12 (≈ 29.5 µM) | > 10 | 4 (≈ 9.82 µM) | 5 (≈ 12.3 µM) | 20 (≈ 49.1 µM) | 9 (≈ 22.1 µM) | 2.8 | 1.3 | 68.6 | 4 (≈ 9.82 µM) | 13 (≈ 31.9 µM) | 31.9 | – | – | –
2 | CN(C)c1nccn2c(-c3ccncc3)c(-c3ccc(F)cc3)nc12 | 0.99 | 6.4 | 77 (≈ 231 µM) | 2.1 | > 125 | > 125 | > 125 | 52 (≈ 156 µM) | 6.6 | > 58.6 | 42 | > 125 | > 125 | > 375 | inactive | 0.8 | 52.5
3 | Fc1ccc(-c2nc3c(NCCN4CCOCC4)nccn3c2I)cc1 | > 10 | 2.8 | 73 (≈ 156 µM) | > 10 | > 125 | > 125 | > 125 | > 125 | 33.3 | > 95.6 | 93.2 | > 125 | > 125 | > 268 | inactive | 0.2 | 466
4 | N=C(N)c1ccc(OCCCCCOc2ccc(C(=N)N)cc2)cc1 [PENTAMIDINE] | – | 4.6 | – | – | – | – | – | – | 33.2 | – | 153 | – | – | – | – | 3 | 50.9
5 | c1ccc(-c2nc3cnccn3c2-c2ccccc2)cc1 | > 10 | 26.2 | – | – | – | – | – | – | 1.6 | – | 41.4 | – | – | – | – | – | –
6 | COc1ccc(-c2c(-c3ccccc3)nc3cnccn23)cc1 | > 10 | 17.4 | – | – | – | – | – | – | 3.5 | – | 60.2 | – | – | – | – | – | –
7 | CN(C)c1nccn2c(I)c(-c3ccccc3)nc12 | > 10 | 6.8 | 44 (≈ 121 µM) | > 10 | 38 (≈ 104 µM) | 16 (≈ 43.9 µM) | 39 (≈ 107 µM) | 3 (≈ 8.24 µM) | 4.3 | 5.3 | 29.2 | > 125 | 47 (≈ 129 µM) | 35.7 | – | – | –
8 | CN(C)c1nccn2c(-c3ccncc3)c(-c3ccccc3)nc12 | 0.48 | 31.3 | 50 (≈ 159 µM) | 2.4 | 56 (≈ 178 µM) | 48 (≈ 152 µM) | 90 (≈ 285 µM) | 32 (≈ 101 µM) | 4.6 | 5 | 144 | 84 (≈ 266 µM) | 70 (≈ 222 µM) | 155 | inactive | 9.4 | 15.3
9 | c1ccc(-c2nc3cnccn3c2-c2ccncc2)cc1 | 1.3 | 20.1 | – | 3.3 | – | – | – | – | 7.7 | – | 154 | – | – | – | inactive | 2.7 | 57
10 | Clc1cc(Cl)cc(-c2c(-c3ccccc3)nc3cnccn23)c1 | > 10 | 10.3 | – | – | – | – | – | – | 3.4 | – | 35.6 | – | – | – | – | – | –
11 | c1ccc(-c2nc3c(NCCN4CCOCC4)nccn3c2-c2ccncc2)cc1 | 2.4 | 23.5 | – | 3.3 | – | – | – | – | 2.2 | – | 51.7 | – | – | – | – | – | –
12 | CCOC(=O)c1ccc(-c2c(-c3ccccc3)nc3cnccn23)cc1 | > 10 | 17.5 | – | – | – | – | – | – | 2.9 | – | 49.8 | – | – | – | – | – | –
13 | O=[N+]([O-])c1ccc(-c2c(-c3ccccc3)nc3cnccn23)cc1 | > 10 | 27.6 | – | – | – | – | – | – | 4.2 | – | 114 | – | – | – | – | – | –
14 | O=c1[nH]cc(F)c(=O)[nH]1 [FLUOROURACIL] | – | – | 0.4 (≈ 3.08 µM) | – | 0.4 (≈ 3.08 µM) | 0.9 (≈ 6.92 µM) | 1 (≈ 7.69 µM) | 0.3 (≈ 2.31 µM) | – | – | – | 0.7 (≈ 5.38 µM) | 0.3 (≈ 2.31 µM) | – | – | – | –
15 | Fc1ccc(-c2nc3c(NCCN4CCOCC4)nccn3c2-c2ccncc2)cc1 | 0.62 | 16.5 | 28 (≈ 66.9 µM) | 2.7 | 27 (≈ 64.5 µM) | 21 (≈ 50.2 µM) | 39 (≈ 93.2 µM) | 19 (≈ 45.4 µM) | 2.4 | 2.9 | 40.3 | 36 (≈ 86 µM) | 20 (≈ 47.8 µM) | 47.8 | – | – | –
16 | CN(C)CCNc1nccn2c(-c3ccncc3)c(-c3ccccc3)nc12 | 0.51 | 68.8 | 32 (≈ 89.3 µM) | 1.6 | 6 (≈ 16.7 µM) | 15 (≈ 41.8 µM) | 47 (≈ 131 µM) | 6 (≈ 16.7 µM) | 0.9 | 1.3 | 64.9 | 27 (≈ 75.3 µM) | 40 (≈ 112 µM) | 86.5 | – | – | –
17 | Ic1c(-c2ccccc2)nc2c(NCCN3CCOCC3)nccn12 | > 10 | 10.6 | 33 (≈ 73.4 µM) | > 10 | 22 (≈ 49 µM) | 18 (≈ 40.1 µM) | 47 (≈ 105 µM) | 29 (≈ 64.5 µM) | 3 | 22.3 | 31.4 | 179 (≈ 398 µM) | 121 (≈ 269 µM) | 236 | – | – | –
18 | Clc1cccc(-c2c(-c3ccccc3)nc3cnccn23)c1 | – | 14.5 | – | – | – | – | – | – | 3.5 | – | 51.5 | – | – | – | – | – | –
19 | CN(C)CCNc1nccn2c(I)c(-c3ccc(F)cc3)nc12 | > 10 | 24.7 | 6 (≈ 14.1 µM) | > 10 | 4 (≈ 9.41 µM) | 43 (≈ 101 µM) | 13 (≈ 30.6 µM) | 5 (≈ 11.8 µM) | 1.4 | 0.8 | 33.8 | 4 (≈ 9.41 µM) | 9 (≈ 21.2 µM) | 18.8 | – | – | –
20 | CN(C)CCNc1nccn2c(-c3ccncc3)c(-c3ccc(F)cc3)nc12 | 0.52 | 35.3 | 24 (≈ 63.8 µM) | 1.6 | 8 (≈ 21.3 µM) | 14 (≈ 37.2 µM) | 52 (≈ 138 µM) | 8 (≈ 21.3 µM) | 1.6 | 2.9 | 57.8 | 19 (≈ 50.5 µM) | 34 (≈ 90.3 µM) | 101 | – | – | –
21 | CN(C)c1nccn2c(I)c(-c3ccc(F)cc3)nc12 | > 10 | > 100 | 22 (≈ 57.6 µM) | > 10 | > 125 | > 125 | 40 (≈ 105 µM) | 3 (≈ 7.85 µM) | – | – | – | > 125 | 25 (≈ 65.4 µM) | 99.4 | – | – | –
